High-throughput results as filed in PubChem.
The list is not random: actives were taken first. Their share in the collection is about 2.3%.
HCV NS3 hel inh = inhibitors of HCV NS3 helicase, primary screen, biochemical, Cy5 molecular beacon fluorescence | NS3 helicase DNA unwinding | inhibition, % at 10.9 µM | 0.56% of 290,000 active | AID 1800, 2009;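 active = inhibition above the mean of all tested compounds plus 3 SD, set per campaign, cut at about 35% in these data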;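 note: 0% = DMSO wells and 100% = thioflavine S control wells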
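System: NS3 helicase fragment of HCV / Schedule: 1 h at 25 °C / Control set: DMSO alone as 0% and 110 µM thioflavine S as 100% / Reagent: Cy5/quencher beacon DNA duplex and ATP to start / Technique: Cy5 fluorescence / Replication: singlicate / Evaluation: % inhibition of end-to-start signal ratio versus controls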
GPR7 antagonist = GPR7 receptor antagonists, primary screen, cell-based, fluorescence, single concentration | Neuropeptides B/W receptor type 1 (Homo sapiens), P48145 | GPR7-expressing cells, fluorescence antagonist assay | inhibition, % at 4.4 µM | 1.1% of 290,000 active | AID 1861, 2009; in the data active = inhibition above about 16%, passing the limit was not always enough;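 note: cells stimulated with the agonist NPW; 0% = agonist with vehicle and 100% = vehicle without agonist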
Target sequence (P48145 whole entry, looked up): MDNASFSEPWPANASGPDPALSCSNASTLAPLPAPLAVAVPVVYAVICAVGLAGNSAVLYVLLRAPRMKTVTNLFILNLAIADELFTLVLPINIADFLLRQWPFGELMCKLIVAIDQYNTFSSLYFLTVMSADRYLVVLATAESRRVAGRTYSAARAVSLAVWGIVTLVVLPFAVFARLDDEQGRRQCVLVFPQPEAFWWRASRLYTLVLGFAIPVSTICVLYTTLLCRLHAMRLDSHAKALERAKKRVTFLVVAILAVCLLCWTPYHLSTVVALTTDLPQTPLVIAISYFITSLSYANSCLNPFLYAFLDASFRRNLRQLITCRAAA
HCV core dimer = inhibitors of HCV core protein dimerization, primary screen, biochemical, TR-FRET, high-throughput. inhibition, % at 5 µM. AID 1899, 2009. 0.33% of 300,000 active. TR-FRET GST/Flag-core106 dimerization, 1536-well;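 active = inhibition above the mean of all tested compounds plus 3 SD, set per screening campaign, cut at about 45% in these data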
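assay system = GST-tagged and Flag-tagged HCV core protein residues 1-106 | controls = unlabelled core106 and no-GST-core106 wells | incubation = compound-protein-antibody incubation 4 h at 22.5 °C | probe or stimulus = Eu donor and XL665 acceptor anti-tag antibodies | read-out = % inhibition based on acceptor/donor emission ratio | signal = TR-FRET 671 and 617 nm emission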
EBV gp42 block = Epstein-Barr virus gp42 inhibitors, primary screen, biochemical, uHTS, fluorescence polarization | Glycoprotein 42 (Epstein-Barr virus (strain AG876)), Q1HVG2 | inhibition, % (tested at 21.74 µM) | AID 1085, 2008 | 0.42% of 220,000 active | Fluorescence polarization binding assay, mP read-out; in the data active = inhibition above about 50%
Target sequence (Q1HVG2 whole entry, looked up): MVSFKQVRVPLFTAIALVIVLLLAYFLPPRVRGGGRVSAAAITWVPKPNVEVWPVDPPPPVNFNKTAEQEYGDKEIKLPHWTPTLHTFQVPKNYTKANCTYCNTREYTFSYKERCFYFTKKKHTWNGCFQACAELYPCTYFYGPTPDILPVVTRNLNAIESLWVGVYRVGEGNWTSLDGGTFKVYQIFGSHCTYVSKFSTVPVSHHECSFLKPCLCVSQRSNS
ZTA DNA inh = ZTA (EBV) inhibition in EBNA-1 counter-screen. P03206. ZTA-DNA binding, fluorescence polarization. inhibition, % at 11 µM. 0.15% of 320,000 active. AID 2234; in the data active = inhibition above about 33%
EBNA-1 inhibitor = EBNA-1 DNA-binding inhibitors, primary screen, biochemical, fluorescence polarization; inhibition, % at 14.8 µM; 0.34% of 300,000 active; AID 1950, 2009; in the data active = inhibition above about 28%
NS3 helicase cf = HCV NS3 helicase inhibitors, retest, confirmation, biochemical, Cy5 molecular beacon fluorescence, triplicate; shares compounds with HCV NS3 hel inh; inhibition, % at 10.9 µM; AID 1943, 2009; NS3 helicase DNA unwinding; 31% of 1,600 active;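 active = inhibition above the mean of all tested compounds plus 3 SD, cutoff set per campaign, cut at about 36% in these data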
FID counter trip = compounds displacing fluorescent DNA intercalator, artefact control for HCV NS3 helicase inhibitor project, biochemical, FID fluorescence, triplicate. shares compounds with HCV NS3 hel inh. DNA fluorescent intercalator displacement. inhibition, % at 7.9 µM. 4% of 1,600 active; in the data active = inhibition above about 37%;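 note: 0% = vehicle and 100% = reference compound; higher means more displacement of ethidium bromide from the DNA hairpin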
DNA FID DR = compounds displacing fluorescent intercalator from DNA, dose response, counter-screen for HCV NS3 helicase inhibitor project, biochemical, fluorescence. IC50, µM. AID 2172, 2009. 120 tested, under 10 active. shares compounds with HCV NS3 hel inh. fluorescent intercalator displacement from DNA; call rule not given here
The depositor's hits bear a star; . = no result given.

SMILES	HCV NS3 hel inh	GPR7 antagonist	HCV core dimer	EBV gp42 block	ZTA DNA inh	EBNA-1 inhibitor	NS3 helicase cf	FID counter trip	others
O=C(CS(=O)(=O)c1c[nH]c2ccccc12)N1CCc2ccccc21	-14.7	-18.9	-11.3	-16.7	-8.7	-2.6	.	.
Cc1cc(/C=C2\C(=N)N3N=C(C(C)C)SC3=NC2=O)c(C)n1-c1ccccc1	51.4*	0.6	13.6	-18.2	-16.7	-10.5	-0.9	2.4
CC(=O)Oc1ccc(C(=O)Nc2cccc(-c3nnc(-c4ccco4)o3)c2)cc1	51.5*	0.5	7.0	-2.3	1.4	1.3	16.5	-19.6
CNC(=O)COc1ncnc2scc(-c3ccc(F)cc3)c12	1.5	-12.7	2.5	-15.8	10.2	-2.4	.	.
CSCCC(NC(=O)c1cncc(Br)c1)C(=O)O (centres undefined)	39.8*	-11.3	-0.6	-1.3	2.0	-5.0	0.0	-2.9
O=C(CCc1ccccc1)NCCc1ccc(F)cc1	1.7	-12.7	-13.5	.	-3.3	2.6	.	.
CCOc1ccc(Oc2ccc(NC(=O)[C@@H](NC(N)=O)[C@@H](C)CC)cc2)cc1	-7.1	-8.6	6.5	-8.2	12.6	-1.4	.	.
CCCOc1ccc(/C(O)=C2/C(=O)C(=O)N(c3ccccn3)C2c2ccc(OC)cc2)cc1C (centres undefined)	68.6*	12.8	21.8	.	-7.1	19.3	90.6*	-43.9	DNA FID DR=>79.4
O=C1C(=O)N(c2ccccn2)C(c2ccc(Br)cc2)/C1=C(/O)c1ccc(Br)cc1 (centres undefined)	72.7*	-15.3	.	.	.	.	84.8*	-28.1
Cc1nc(-c2ccccc2)nc(-c2ccccc2)n1	.	.	-11.5	.	-10.1	4.7	.	.
Cc1cc(C)c(NC(=O)COC(=O)/C=C/c2cccs2)c(C)c1	-4.2	-6.9	1.7	2.7	2.1	15.8	.	.
O=S(=O)(Nc1nc2ccccc2nc1NCC1CCCO1)c1ccc(F)cc1 (centres undefined)	41.5*	-5.0	-0.1	10.7	-3.1	-9.7	-6.0	-28.9
COC(=O)c1[nH]c2cc(OC)c(OC)cc2c1/C=N/Nc1ccccc1	-15.0	-3.4	-34.0	.	-13.5	9.0	.	.
Cn1cccc1CC(=O)N/N=C/c1cccc([N+](=O)[O-])c1	17.6	-6.0	25.7	1.8	2.0	-16.3	.	.
CCn1cc(/C=N/NS(=O)(=O)c2ccc(OC)cc2)c(C)n1	-3.1	0.7	-4.1	-8.3	-11.0	-4.2	.	.
Cc1ccc(C)c(S(=O)(=O)N2CCCOC2CNC(=O)C(=O)NCCCN2CCOCC2)c1 (centres undefined)	11.1	-6.3	2.3	.	-9.4	-1.9	.	.
COc1ccccc1C(=O)NCCC(=O)NCC1CCCO1 (centres undefined)	.	.	.	.	18.1	.	.	.
COc1cccc(C2/C(=C(\O)c3ccc4c(c3)OCCO4)C(=O)C(=O)N2CCCN2CCOCC2)c1OC (centres undefined)	7.4	-5.7	-1.2	.	3.1	4.6	.	.
Cc1ccc(CNC(=S)Nc2cc(C)ccc2OC(F)F)cc1	-2.6	-11.7	2.5	-2.1	0.7	-2.3	.	.
COC(=O)c1c(NC(=O)CN2CCC(C(N)=O)CC2)c2c(C)cccc2n1C	-31.4	-7.0	-2.6	-15.5	0.7	-6.9	.	.
CCOc1cc(C(=O)Nc2ccc(N3CCN(S(C)(=O)=O)CC3)cc2)cc(OCC)c1OCC	39.1*	-15.0	14.3	-0.6	9.2	-2.3	-2.4	-28.6
COC(=O)CN1C(=S)N(C)C(=O)/C1=C/c1cccs1	3.2	3.3	-11.9	-9.1	-4.7	3.7	.	.
O=C(O)CCc1ccc(-c2cccs2)n1Cc1ccco1	41.0*	-8.6	2.5	14.3	6.9	-13.6	-10.9	-6.6
O=C(ON=C1CCN(c2ccc([N+](=O)[O-])cc2)CC1)c1ccccc1	-8.5	7.3	8.0	-5.0	-8.3	-1.8	.	.
Cc1ccc(OCC(=O)Nc2nnc(S(=O)(=O)N3CCC(C)CC3)s2)cc1	36.0*	-13.4	35.6	.	-7.0	1.2	-15.8	-5.8
SMILES	HCV NS3 hel inh	GPR7 antagonist	HCV core dimer	EBV gp42 block	ZTA DNA inh	EBNA-1 inhibitor	NS3 helicase cf	FID counter trip	others
O=C(NCCc1ccc(F)cc1)Nc1ccc([N+](=O)[O-])cc1	12.1	9.8	.	.	.	.	.	.
N#C/C(=C\c1ccc(O)c(O)c1)S(=O)(=O)c1ccccc1	37.6*	11.7	-6.2	-47.4	-2.6	21.9	58.3*	17.0	DNA FID DR=>79.4
N#Cc1ccc(C(=O)OCC(=O)N2CCOCC2)cc1	-2.7	-8.0	-19.2	.	-11.0	8.0	.	.
O=C(c1ccccc1)N1CCN(C(=O)c2nn3c(C(F)(F)F)cc(-c4ccco4)nc3c2Br)CC1	47.3*	-16.1	68.4*	.	11.4	-5.0	-22.8	-42.6
Cc1cc(C(=O)CSc2nc3ccccc3c(=O)n2C)c(C)n1Cc1ccc2c(c1)OCO2	40.0*	-6.8	27.4	-24.8	14.5	9.6	2.0	-18.2
COc1ccc(/C(O)=C2/C(=O)C(=O)N(c3ccccn3)C2c2ccc(C(C)C)cc2)cc1 (centres undefined)	38.9*	-11.6	.	.	.	.	84.9*	-12.9	DNA FID DR=>79.4
O=Nc1ccc(NOC(=O)c2ccccc2Br)cc1	5.8	-1.6	-8.4	-25.4	-2.1	-7.7	.	.
CN1CCN(CCNC(=O)c2ccc3nc(-c4ccc(F)cc4)c(-c4ccc(F)cc4)nc3c2)CC1	-86.5	-4.2	-7.5	.	-6.0	-10.8	.	.
C/C(CC(=O)Nc1ccc(Cl)c(C(F)(F)F)c1)=N\NC(=O)c1ccccc1O	40.6*	-3.0	-4.4	-1.1	16.0	3.3	3.9	13.5
O=C(Cc1ccc(Cl)cc1)Nc1cc(S(=O)(=O)N2CCOCC2)ccc1N1CCCC1	-6.7	5.3	4.6	-17.6	-25.9	-1.3	.	.
CC(=O)c1sc2ccccc2c1OC(=O)c1ccco1	45.3*	-6.7	-9.2	-2.9	-18.3	-0.7	4.0	3.6
CC(Oc1ccc2c(-c3ccccc3)cc(=O)oc2c1)C(=O)NC(Cc1c[nH]c2ccc(O)cc12)C(=O)O (centres undefined)	40.9*	-9.0	-0.1	.	13.8	7.6	39.4*	-9.2
Cc1ccc(S(=O)(=O)NCc2cccnc2)cc1	-0.6	1.0	-2.9	.	-3.6	-10.4	.	.
O=C(COC(=O)c1ccccc1Cl)Nc1ccc2[nH]c(=O)[nH]c2c1	.	.	-0.8	.	19.3	-1.1	.	.
CC(C)c1ccc(/C=C/c2[nH]c(=O)[nH]c(=O)c2[N+](=O)[O-])cc1	56.2*	-4.4	5.7	.	3.0	-7.7	52.7*	5.4
N#Cc1c(-c2ccccc2)cc(-c2cccs2)nc1SCC(=O)O	39.1*	10.9	-12.5	.	-3.8	-0.7	67.7*	-12.2
